In ChEMBL document CHEMBL1124248, “Preparation and antischistosomal and antitumor activity of hycanthone and some of its congeners. Evidence for the mode of action of hycanthone” (1988):

Legend:
Schistosoma mansoni [1] = experiment: Incorporation of 0.7 M *10e6 [3H]uridine in hycanthone(HC) sensitive Schistosoma mansoni; type: functional
Nucleic Acid [2] = experiment: In vitro binding of [3H]-HC to calf thymus DNA after precipitation with alcohol and TCA was measured after 3 days; type: nucleic-acid assay; conditions: Bos taurus
In short: (§1)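 0.02 µCi of 3H-labelled drug was added to 50 µg calf thymus DNA in 20 µL of 0.1 M citrate-phosphate buffer, pH 7. Incubated 1.5 h at 37 °C in the dark, diluted to 0.1 mL saline and dialyzed against saline at 4 °C for up to 4 days. Duplicate 10 µL samples taken from inside the bags at intervals were counted directly, or after TCA precipitation.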

Nucleic Acid [3] = experiment: In vitro binding of [3H]HC to calf thymus DNA after precipitation with alcohol and TCA was measured after 2 hours; type: nucleic-acid assay; conditions: Bos taurus; in short: as §1
Nucleic Acid [4] = experiment: In vitro binding of [3H]HC to calf thymus DNA was measured after 1 day; type: nucleic-acid assay; conditions: Bos taurus; in short: as §1
HeLa [5] = experiment: Incorporation of 2*10e-5 M [3H]uridine in HeLa cells in presence of HC measured as as TCA precipitable radioactivity compared with non treated controls; type: functional, cell-based; conditions: Homo sapiens
In short: (§2)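 HeLa cells (10^6 per duplicate tube) were incubated 1 h with drug. [3H]uridine was then added and incubation continued 1 h with drug present. Cells were washed with cold saline and precipitated with 10% TCA. Precipitates were collected on glass filters, TCA-washed and counted. Values are % TCA-precipitable radioactivity versus untreated controls.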

Schistosoma mansoni [6] = experiment: Day 50% survival of worms in culture of HC resistant Schistosoma mansoni; type: functional
In short: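 Adult HC-resistant S. mansoni were exposed in vitro and kept in culture. The value is the day by which 50% of worms were dead. Cultures were ended at different times in different experiments. Concentrations are given in M × 10^6.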

HeLa [7] = experiment: Incorporation of 2*10e-5 M [3H]-uridine in HeLa cells in absence of HC measured as as TCA precipitable radioactivity compared with non treated controls; type: functional, cell-based; conditions: Homo sapiens
In short: (§3)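 HeLa cells (10^6 per duplicate tube) were exposed to drug for 1 h, washed three times with medium, then held 2 h in drug-free medium. [3H]uridine was added for 1 h. Cells were precipitated with 10% TCA, and precipitates were filter-collected and counted. Values are % TCA-precipitable radioactivity versus untreated controls.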

Nucleic Acid [8] = experiment: In vitro binding of [3H]HC to calf thymus DNA was measured after 2 days; type: nucleic-acid assay; conditions: Bos taurus; in short: as §1
[9] = (§4) Total radioactivity of [3H]HC was evaluated after 3 days; type: functional
In short: (§5)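 3H-labelled drug (0.02 µCi) was mixed with 50 µg calf thymus DNA in 0.1 M citrate-phosphate buffer, pH 7, and incubated in the dark for 1.5 h at 37 °C. The mix was diluted in saline and dialysed against saline at 4 °C. Duplicate samples drawn from inside the bags at intervals up to 4 days were counted directly.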

HeLa [10] = experiment: Incorporation of 10e-5 M [3H]uridine in HeLa cells in presence of HC measured as as TCA precipitable radioactivity compared with non treated controls; type: functional, cell-based; conditions: Homo sapiens; in short: as §2
Schistosoma mansoni [11] = experiment: Incorporation of 1.4 M*10e6 [3H]uridine in hycanthone(HC) sensitive Schistosoma mansoni; type: functional
Nucleic Acid [12] = experiment: In vitro binding of [3H]HC to calf thymus DNA; type: nucleic-acid assay; conditions: Bos taurus; in short: as §1
Nucleic Acid [13] = experiment: In vitro binding of [3H]HC to calf thymus DNA after precipitation with alcohol and TCA was measured after 1 day; type: nucleic-acid assay; conditions: Bos taurus; in short: as §1
Nucleic Acid [14] = experiment: Binding of 1x 10e-5 M [3H]HC to HeLa DNA; type: nucleic-acid assay; conditions: Homo sapiens
In short: (§6)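 HeLa cells exposed 1 h to [3H]-labelled drug, washed three times with saline, then held 30 min at 37 °C in drug-free medium. After a 2 h digestion at 37 °C, crude DNA was ethanol-precipitated, purified on a CsCl density gradient, dialyzed and reprecipitated. DNA was quantified by A260. An aliquot was treated with DNase, and DNase-sensitive radioactivity was expressed as drug molecules per base pair.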

Mus musculus = experiment: In vivo antitumor activity against p-388 lymphocytic leukemia in mice at 60 mg/kg; type: functional
In short: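 Murine P388 lymphocytic leukemia model tested by the National Cancer Institute. Compound given once daily for 9 days; activity expressed as T/C.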

[15] = as §4; type: functional; in short: as §5; remark: listed apart in the source
HeLa [16] = experiment: Incorporation of 10e-5 M [3H]uridine in HeLa cells in absence of HC measured as as TCA precipitable radioactivity compared with non treated controls; type: functional, cell-based; conditions: Homo sapiens; in short: as §3
Nucleic Acid [17] = experiment: Binding of 1x 10e-4 M [3H]HC to HeLa DNA; type: nucleic-acid assay; conditions: Homo sapiens; in short: as §6
Nucleic Acid [18] = experiment: In vitro binding of [3H]HC to calf thymus DNA was measured after 3 days; type: nucleic-acid assay; conditions: Bos taurus; in short: as §1
Nucleic Acid [19] = experiment: Binding of 5x 10e-4 M [3H]HC to HeLa DNA; type: nucleic-acid assay; conditions: Homo sapiens; in short: as §6
HeLa [20] = experiment: Incorporation of [3H]uridine in HeLa cells after 2x10e-5 M HC measured as as TCA precipitable radioactivity compared with non treated controls; conditions: Homo sapiens
Nucleic Acid [21] = experiment: In vitro binding of [3H]HC to calf thymus DNA after precipitation with alcohol and TCA was measured; type: nucleic-acid assay; conditions: Bos taurus; in short: as §1
Schistosoma mansoni [22] = experiment: Incorporation of 1.4 M*10e6 [3H]uridine in hycanthone(HC) resistant Schistosoma mansoni; type: functional
In short: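 Adult HC-resistant S. mansoni were treated in vitro, and [3H]uridine incorporation by the worms was measured. Values are % of control. Concentrations are given in M × 10^6.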

[23] = Total radioactivity of [3H]HC was evaluated after 2 hours; type: functional; in short: as §5
Nucleic Acid [24] = experiment: In vitro binding of [3H]HC to calf thymus DNA was measured after 4 day; type: nucleic-acid assay; conditions: Bos taurus; in short: as §1
Nucleic Acid [25] = experiment: In vitro binding of [3H]HC to calf thymus DNA after precipitation with alcohol and TCA was measured after 4 day; type: nucleic-acid assay; conditions: Bos taurus; in short: as §1
[26] = Total radioactivity of [3H]HC was evaluated after 2 hr; type: functional; in short: as §5
Nucleic Acid [27] = experiment: In vitro binding of [3H]HC to calf thymus DNA after precipitation with alcohol and TCA was measured after 2 day; type: nucleic-acid assay; conditions: Bos taurus; in short: as §1
Schistosoma mansoni [28] = experiment: Day 50% survival of worms in culture of HC sensitive Schistosoma mansoni; type: functional
Nucleic Acid [29] = experiment: In vitro binding of [3H]HC to calf thymus DNA was measured after 2 hours; type: nucleic-acid assay; conditions: Bos taurus; in short: as §1

For `CCN(CC)CCNc1ccc(CO)c2sc3ccccc3c(=O)c12` [HYCANTHONE], the Control (Schistosoma mansoni [1]) was 20%, the Radioactivity (Nucleic Acid [2]) was 265 c.p.m and the Radioactivity (Nucleic Acid [3]) was 430 c.p.m. For the same compound, the Radioactivity (Nucleic Acid [4]) was 3460 c.p.m, the Radioactivity (HeLa [5]) was 37% and the Effect (Schistosoma mansoni [6]) was >12 days. For the same compound, the Radioactivity (HeLa [7]) was 68%, the Radioactivity (Nucleic Acid [8]) was 2300 c.p.m and the Radioactivity [9] was 700 c.p.m. For the same compound, the Radioactivity (HeLa [10]) was 32%, the Control (Schistosoma mansoni [11]) was 30% and the Radioactivity (Nucleic Acid [12]) was 235000 c.p.m. For the same compound, the Radioactivity (Nucleic Acid [13]) was 330 c.p.m, the Drug mol/base pair (Nucleic Acid [14]) was < 4e-08 and the T/C (Mus musculus) was 165. For the same compound, the Radioactivity [15] was 62 c.p.m, the Radioactivity (HeLa [16]) was 88% and the Drug mol/base pair (Nucleic Acid [17]) was < 4e-08. The Radioactivity (Nucleic Acid [18]) was 1600 c.p.m, the Drug mol/base pair (Nucleic Acid [19]) was 7e-07 and the Radioactivity (HeLa [20]) was 68%. The Radioactivity (Nucleic Acid [21]) was 350 c.p.m, the Control (Schistosoma mansoni [22]) was 98% and the Radioactivity [23] was 20500 c.p.m. The Radioactivity (Nucleic Acid [24]) was 1100 c.p.m, the Radioactivity (Nucleic Acid [25]) was 200 c.p.m and the Radioactivity [26] was 100 c.p.m. For the same compound, the Radioactivity (Nucleic Acid [27]) was 275 c.p.m, the Effect (Schistosoma mansoni [28]) was 7 days and the Radioactivity (Nucleic Acid [29]) was 50000 c.p.m.
